TNAP inh hiacc: TNAP (human) inhibition, high acceptor. P05186. AID 1135. actives 0.03% (n = 200,000). inhibition, % at 20 µM. purified TNAP, CDP-star luminescence, 1 M DEA;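 active means over 50% inhibition of tissue-nonspecific alkaline phosphatase at 20 µM in the single-dose screen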;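 further: plate controls were DMSO wells for no effect and EDTA-quenched wells as full inhibition for full effect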
Target sequence (P05186 whole entry, looked up): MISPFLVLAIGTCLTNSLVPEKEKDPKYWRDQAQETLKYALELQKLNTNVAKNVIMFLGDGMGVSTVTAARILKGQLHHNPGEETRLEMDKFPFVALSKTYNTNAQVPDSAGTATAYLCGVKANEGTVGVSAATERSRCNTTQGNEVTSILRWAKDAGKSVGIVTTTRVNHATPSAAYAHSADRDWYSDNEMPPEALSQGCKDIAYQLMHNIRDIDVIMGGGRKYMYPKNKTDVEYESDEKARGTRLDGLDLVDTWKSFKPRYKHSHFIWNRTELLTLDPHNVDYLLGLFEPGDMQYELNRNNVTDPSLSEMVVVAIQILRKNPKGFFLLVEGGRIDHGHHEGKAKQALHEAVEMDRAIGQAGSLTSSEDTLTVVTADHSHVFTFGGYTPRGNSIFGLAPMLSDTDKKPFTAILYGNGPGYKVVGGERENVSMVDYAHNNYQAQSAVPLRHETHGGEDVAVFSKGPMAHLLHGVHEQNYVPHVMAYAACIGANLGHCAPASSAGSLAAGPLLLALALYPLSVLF
TNAP act hi DEA: TNAP (human) activation, high acceptor | P05186 | purified TNAP, CDP-star luminescence, 1 M DEA, 30 min; stronger effect = higher value; 0 = EDTA background, 1 = DMSO-only activity | activation factor at 20 µM | 200,000 tested, under 10 active | AID 1136;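 active means activation factor at least 2 at 20 µM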
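Measured by: Luminescent substrate turnover signal | Test system: Human TNAP | Input: TNAP 1/800 final | Dosing: 20 µM single point | Schedule: 30 min, room temperature | Controls: EDTA wells as negative control, DMSO wells as positive control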
Pf gametocyte: inhibitors of late stage P. falciparum gametocyte viability; P. falciparum stage V gametocytes, ATP luminescence, 24 h; inhibition, % at 10.9 µM; actives 0.065% (n = 150,000);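 active means inhibition above the mean plus 3 SD of compounds within the control limits, set per campaign, cut at about 38% in these data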;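 further: 0% = DMSO wells and 100% = medium only without gametocytes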
TNAP inh noacc: inhibitors of human TNAP without phosphate acceptor | P05186 | AID 1012 | actives 0.26% (n = 200,000) | purified TNAP, CDP-star luminescence, 30 min | inhibition, % at 20 µM;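 active means tissue-nonspecific alkaline phosphatase inhibition above about 50% at 20 µM in the single-dose screen, limit read from the data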;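 further: 0% = DMSO negative control and 100% = EDTA positive control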
Furin inh: inhibitors of human furin | inhibition, % at 20 µM or 30 µM | actives 0.061% (n = 220,000) | purified furin, fluorogenic substrate cleavage | AID 463115; in the data active means inhibition above about 25%
HMGR II inh: E. faecalis class II HMG-CoA reductase inhibition; purified E. faecalis HMGR, NADPH absorbance 340 nm kinetic; actives 0.41% (n = 190,000); inhibition, % at 10 µM;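 active means inhibition above a set limit, the median over all tested compounds plus 3 SD, cut at about 9.5% in these data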;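 further: enzyme runs in reverse so mevalonate oxidation gives rising NADPH absorbance; 0% = complete reaction with DMSO and 100% = background rate lacking mevalonate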
Starred values were filed as active, the others as inactive; / = no result shown. Hits are enriched below; roughly 0.68% of the tested compounds scored in any of these assays.

SMILES	TNAP inh hiacc	TNAP act hi DEA	Pf gametocyte	TNAP inh noacc	Furin inh	HMGR II inh
COc1ccc(CCC(=O)N(C)CC(=O)Nc2ccc(N3CCOCC3)cc2)cc1	-6	1.1	/	-15	-22	9.7*
CC(C)Cc1cc(C(=O)N2CCC(N3CCC(C(=O)N4CCOCC4)CC3)CC2)n[nH]1	-3	1	13	88*	-4	-2
O=C(CN1C(=O)/C(=C\c2cccc(F)c2)Oc2ccccc21)N1CCN(c2ccccn2)CC1	-4	1	51*	-13	-60	-2
CCN(Cc1ccncc1)C(=O)CCc1nnc(CCC2CCCCC2)o1	-2	1	14	-8	-21	12*
CC(C)N=c1scc(-c2ccco2)n1/N=C/c1ccc(O)c(O)c1	21	0.8	-20	74*	-3	-2
Cc1ccc(-c2nc(NCC3CCCO3)sc2C)cc1 (centres undefined)	-6	1.1	-33	-8	-25	12*
Cc1cccc(C(=O)c2c[nH]cc2-c2ccccc2)c1	-3	1	/	-3	-13	0
CCOC(=O)Nc1ccc2c(c1)N(C(=O)N1CCN(C)CC1)c1ccccc1CC2	-6	1.1	10	-8	-30	13*
O=C1C=C(c2ccc(Cl)cc2)OC2(CCCC2)O1	-1	1	/	-3	29*	-7
O=C1c2cccc(Cl)c2C(=O)N1c1ccccn1	/	/	-18	/	/	/
O=C(CSc1ncn[nH]1)N1c2ccccc2Sc2ccccc21	/	/	7	/	-14	/
COc1cccc2cc(C(=O)C3=C(O)C(=O)N(CCN(C)C)C3c3ccc(Cl)cc3)oc12 (centres undefined)	/	/	-5	/	-3	/
Nn1c(SCC(=O)Nc2ccc3c(c2)OCO3)nncc1=O	-6	1.1	13	-22	-31	9.7*
O=C(COCc1nc2ccccc2c(=O)[nH]1)NCC1CCCCC1	0	1	-5	-7	-16	15*
Nc1nonc1-n1nncc1-c1ccccc1	-5	1	-39	-1	-19	11*
O=C(CSc1nc(O)c(C2CCCCC2)c(=O)[nH]1)N1CCOCC1	-1	1	-3	-5	-26	-2
C=CCn1c(COc2ccccc2F)nnc1SCCN1C(=O)c2ccccc2C1=O	3	1	5	-8	-7	-8
CN=CC1=C(O)C(C(=O)OC)C(C)(C)CC1=O (centres undefined)	1	1	13	-5	-20	1
COCCNC(=O)NC(=O)CN1CCCc2ccccc21	-3	1	14	-11	-10	-6
C/C(CC(=O)NC1CCCCC1)=N\NC(=O)COc1ccc(C)cc1Br	-2	1	23	-7	-28	28*
COc1ccc(OCc2nc(-c3ccc(F)c(F)c3)cs2)cc1	/	/	1	/	-14	/
O=C(/C=C/Nc1ccc(Br)cc1F)c1ccco1	-2	1	-12	-13	-5	9.8*
Cc1n[nH]c(C)c1S(=O)(=O)N1CCN(c2ccccn2)CC1	-4	1	-7	59*	-13	-1
COP(=O)(OC)c1nc(-c2ccccc2)oc1NCc1ccccc1	-1	1	15	-8	-40	-10
c1ccc(OCCSc2nc3ccccc3[nH]2)cc1	-2	1	/	-33	-4	13*
SMILES	TNAP inh hiacc	TNAP act hi DEA	Pf gametocyte	TNAP inh noacc	Furin inh	HMGR II inh
CC1CCCN(C(=O)C2CCN(CC(C)c3ccccc3)CC2)C1 (centres undefined)	-4	1	/	-8	16	15*
CC(=O)c1ccc(S(=O)(=O)Nc2cccc(-c3ccc4nncn4n3)c2)cc1	-4	1	8	-1	-8	0
Cc1ccc2nc(SCCCCOc3ccccc3)[nH]c2c1	-7	1.1	/	-32	-11	-1
Cc1cccc(NC(=O)C(=O)NCc2ccc3c(c2)OCO3)c1C	2	1	8	-2	-18	10*
O=C(CCCN1C(=O)/C(=C\c2cccs2)SC1=S)Nc1ccccn1	-1	1	-28	-8	-16	14*
CC1CCCN(C(=O)C2CCN(CCCc3ccccc3)CC2)C1 (centres undefined)	-8	1.1	/	4	-19	-3
Cc1cc(F)ccc1NCC(=O)Nc1ccc(Br)cc1C	-1	1	1	-12	-7	-11
CCOc1ccc(-c2nc(CSc3nncs3)cs2)cc1OC	-6	1.1	8	-12	-9	-3
COC(=O)N1CCN(CCc2ccccc2)CC1	-6	1.1	/	-10	-20	13*
C/C(=N\NC(=O)c1cccc(N/N=C(\C)c2cc(O)ccc2O)c1)c1cc(O)ccc1O	1	1	-3	76*	-14	-1
O=C(COc1ccc(Cl)cc1)NCCN1CCCCC1	-2	1	/	-10	-5	10*
COc1cc(/C=N/NC(=O)c2ccccc2)ccc1O	-2	1	-7	-9	-24	5
Nc1c(-c2ccccc2)n[nH]c1-c1ccccc1	-2	1	/	89*	-30	-1
COc1cc(Cn2c(=O)oc3ccc(C)cc32)ccc1OC(C)C	-3	1	/	-3	-13	14*
COc1ccc(CNC(=O)/C(C#N)=C2\N=C(NC(=O)c3cccs3)c3ccccc32)cc1	14	0.9	/	12	-1	-10
CN(c1ccc(C(=O)N2CCCCC2)cc1)S(=O)(=O)c1ccccc1	1	1	-32	-5	-24	31*
CCOC(=O)CCc1c(C)nc2cc(-c3ccccc3OC)[nH]n2c1=O	-5	1.1	/	14	-17	-2
Cc1ccc2[nH]c(=O)c(CN(C(=O)c3cccc([N+](=O)[O-])c3)C(C)C)cc2c1	/	/	-10	/	-6	/
CC(C)C(C(=O)O)N1C(=O)/C(=C/C=C/c2ccco2)SC1=S (centres undefined)	9	0.9	/	27	-3	11*
CCc1nnc(NC(=O)CSc2nnc(C3CCCCC3)n2-c2cccc(Cl)c2)s1	-2	1	/	-4	29*	-1
COCC(=O)Nc1ccc(Br)cc1C	0	1	39*	-9	-21	-5
COc1ccccc1S(=O)(=O)Cc1ccc(C(=O)NCc2cccs2)o1	-2	1	/	-2	-20	7
CCOC(=O)C(CC)Sc1nnc(COc2ccc(C)cc2)n1-c1ccccc1 (centres undefined)	-4	1	-6	-8	28*	-2

Source: PubChem BioAssay (several laboratories)
